Active and inactive are the calls of the source. The calls are words filed in the database; no cut-off is given here.
Columns and labels:
[1] = target: T1, Signal transducer and activator of transcription 3 (Homo sapiens, UniProt P40763); assay: Inhibition of STAT3 phosphorylation at Ser727 residue in human MDA-MB-231-4175 cells at 3 uM after 3 hrs by Western blotting analysis; format: cell-based; settings: MDA231-LM2-4175
[2] = target: T1, Signal transducer and activator of transcription 3; assay: Inhibition of STAT3 phosphorylation at Ser727 residue in human HCC70 cells at 3 uM after 3 hrs by Western blotting analysis; format: cell-based
[3] = target: T2, Signal transducer and activator of transcription 5A (Homo sapiens) (UniProt P42229); assay: Inhibition of STAT5 phosphorylation at Y694 residue in human MDA-MB-231 cells at 0.3 to 3 uM after 3 hrs by Western blotting analysis; format: cell-based; settings: dose 0.3-3 µM
T2 sequence (whole entry): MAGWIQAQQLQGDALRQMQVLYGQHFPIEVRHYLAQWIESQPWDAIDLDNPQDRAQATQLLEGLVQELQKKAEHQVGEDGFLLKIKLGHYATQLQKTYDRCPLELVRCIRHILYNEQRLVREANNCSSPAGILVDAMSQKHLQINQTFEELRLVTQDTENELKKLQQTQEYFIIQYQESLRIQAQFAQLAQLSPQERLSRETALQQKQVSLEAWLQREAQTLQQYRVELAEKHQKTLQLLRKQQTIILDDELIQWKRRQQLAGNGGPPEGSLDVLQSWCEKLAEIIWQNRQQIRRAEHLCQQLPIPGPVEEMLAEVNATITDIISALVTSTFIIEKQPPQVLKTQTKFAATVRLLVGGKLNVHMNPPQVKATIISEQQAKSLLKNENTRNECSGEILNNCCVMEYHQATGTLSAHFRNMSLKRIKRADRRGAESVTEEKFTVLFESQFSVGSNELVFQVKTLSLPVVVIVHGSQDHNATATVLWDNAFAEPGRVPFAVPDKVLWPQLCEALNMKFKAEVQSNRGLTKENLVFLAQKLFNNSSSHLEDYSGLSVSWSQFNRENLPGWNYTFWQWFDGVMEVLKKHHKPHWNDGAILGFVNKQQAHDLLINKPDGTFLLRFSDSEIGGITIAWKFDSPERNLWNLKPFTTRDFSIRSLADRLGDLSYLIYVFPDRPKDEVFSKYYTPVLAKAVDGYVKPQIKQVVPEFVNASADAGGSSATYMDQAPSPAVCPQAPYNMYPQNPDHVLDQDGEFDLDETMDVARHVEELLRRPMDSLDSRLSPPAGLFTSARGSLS

MDA-MB-231 [4] = assay: Effect on total STAT5 level in human MDA-MB-231 cells at 0.3 to 3 uM after 3 hrs by Western blotting analysis; format: functional, cell-based; settings: dose 0.3-3 µM
In short: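 Breast cancer cells were treated with vehicle (0.1% DMSO) or compound, then lysed in RIPA with PMSF and phosphatase inhibitors. 20–50 μg protein was run on 8 or 12% SDS-PAGE, blotted to PVDF, blocked in 5% BSA, probed with primary antibodies overnight at 4 °C, then HRP secondaries, with ECL detection.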

[5] = target: T1, Signal transducer and activator of transcription 3; assay: Inhibition of STAT3 in human MDA-MB-231 cells assessed as downregulation of Mcl-1 expression at 0.3 to 3 uM after 24 hrs by western blot analysis; format: cell-based; settings: dose 0.3-3 µM
In short: (§1)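 TNBC cells given vehicle (0.1% DMSO) or graded compound levels for 24 h, lysed in RIPA with PMSF and phosphatase inhibitors. BCA-quantified lysate (20–50 µg) run on SDS-PAGE, transferred to PVDF, blocked in 5% BSA. Probed overnight at 4 °C for Bcl-xL, Mcl-1 and c-Myc, with β-actin. HRP secondary, ECL detection. Three independent experiments.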

[6] = target: T1, Signal transducer and activator of transcription 3; assay: Inhibition of STAT3 in human HCC70 cells assessed as downregulation of c-Myc expression at 0.3 to 3 uM after 24 hrs by western blot analysis; format: cell-based; settings: dose 0.3-3 µM; in short: as §1
MCF7 = assay: Antiproliferative activity against human MCF7 cells assessed as reduction in cell viability after 72 hrs by CCK8 assay; format: functional, cell-based; settings: MCF7, 72 h
In short: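 Cells seeded at 1000–8000 per well were grown overnight, then exposed to 0.1–100 μM compound or 0.1% DMSO vehicle for 72 h. CCK-8 was added for 0.5–4 h at 37 °C and absorbance read at 480 nm. Viability = (OD compound − blank)/(OD vehicle − blank) × 100, with medium as blank. IC50 fitted from three independent experiments.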

MDA-MB-231 [7] = assay: Induction of apoptosis in human MDA-MB-231 cells assessed as viable cells at 3 uM after 48 hrs by Annexin-V-FITC/propidium iodide staining based flow cytometric analysis (reference value: 93.4%); format: functional; settings: read-out: Activity
MDA-MB-468 = assay: Induction of apoptosis in human MDA-MB-468 cells assessed as late apoptotic cells at 1 uM after 48 hrs by Annexin-V-FITC/propidium iodide staining based flow cytometric analysis (reference value: 1.25%); format: functional
MDA231-LM2-4175 [8] = assay: Induction of apoptosis in human MDA231-LM2-4175 cells assessed as increase in PARP cleavage at 1 uM after 48 hrs by Western blot analysis; format: functional, cell-based
In short: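 Breast cancer cells given vehicle (0.1% DMSO) or compound, then lysed in RIPA buffer with PMSF and phosphatase inhibitors. BCA-quantified lysate (20–50 µg) run on 8 or 12% SDS-PAGE and transferred to PVDF. Blocked in 5% BSA, probed overnight at 4 °C for PARP and cleaved caspase-7, HRP secondary, ECL detection. β-actin as loading control.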

MDA231-LM2-4175 [9] = assay: Inhibition of cell migration in human MDA231-LM2-4175 cells incubated for 12 to 96 hrs by wound healing assay; format: functional, cell-based; settings: dose 0.3-3 µM, time 12-96 hrs
In short: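 Cells grown to 100% confluence, then scratched with a pipette tip. Treated with 0–3 μM until vehicle-treated cells had migrated into the scratch. Images taken by microscope after about 12–96 h. Triplicate experiments.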

[10] = Cmax in Sprague-Dawley rat at 10 mg/kg, po measured up to 24 hrs by LC-MS/MS analysis; format: ADME, organism-based; parameters: route oral, dose 10 mg/kg, time <=24; settings: in vivo
In short: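 Male SD rats given a single oral dose of 10 mg/kg in DMSO/0.5% HPMC (5/95, v/v). Blood was drawn at 0.25, 0.5, 1, 2, 4, 8 and 24 h, and plasma was analysed by LC-MS/MS on a BEH phenyl column with a formic acid water/acetonitrile mobile phase.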

MDA231-LM2-4175 [11] = assay: Antitumor activity against iv dosed human MDA231-LM2-4175 cells xenografted in mouse assessed as tumor growth inhibition administered once daily for 20 days; format: functional, organism-based; settings: dose 5-15 mg/kg, time 20.0 day
[12] = Toxicity in mouse xenografted with human MDA-MB-231-4175 cells assessed as morphological change in kidney at 5 to 15 mg/kg, […] once daily for 20 days by HE staining based assay; format: organism-based; settings: in vivo, iv, 480 h, dose 5-15 mg/kg, time 20 day
In short: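 Female NOD-SCID mice aged 4–5 weeks, given 2×10^6–3×10^6 MDA-MB-231-4175 cells subcutaneously in the flank. At about 100 mm³ tumour volume, randomised n=6/group: vehicle (PBS with 15% Cremophor EL), 5 or 15 mg/kg intraperitoneally daily. Killed at day 20; heart, liver, spleen, lung and kidney collected for morphological examination.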

T1 sequence (P40763 whole entry): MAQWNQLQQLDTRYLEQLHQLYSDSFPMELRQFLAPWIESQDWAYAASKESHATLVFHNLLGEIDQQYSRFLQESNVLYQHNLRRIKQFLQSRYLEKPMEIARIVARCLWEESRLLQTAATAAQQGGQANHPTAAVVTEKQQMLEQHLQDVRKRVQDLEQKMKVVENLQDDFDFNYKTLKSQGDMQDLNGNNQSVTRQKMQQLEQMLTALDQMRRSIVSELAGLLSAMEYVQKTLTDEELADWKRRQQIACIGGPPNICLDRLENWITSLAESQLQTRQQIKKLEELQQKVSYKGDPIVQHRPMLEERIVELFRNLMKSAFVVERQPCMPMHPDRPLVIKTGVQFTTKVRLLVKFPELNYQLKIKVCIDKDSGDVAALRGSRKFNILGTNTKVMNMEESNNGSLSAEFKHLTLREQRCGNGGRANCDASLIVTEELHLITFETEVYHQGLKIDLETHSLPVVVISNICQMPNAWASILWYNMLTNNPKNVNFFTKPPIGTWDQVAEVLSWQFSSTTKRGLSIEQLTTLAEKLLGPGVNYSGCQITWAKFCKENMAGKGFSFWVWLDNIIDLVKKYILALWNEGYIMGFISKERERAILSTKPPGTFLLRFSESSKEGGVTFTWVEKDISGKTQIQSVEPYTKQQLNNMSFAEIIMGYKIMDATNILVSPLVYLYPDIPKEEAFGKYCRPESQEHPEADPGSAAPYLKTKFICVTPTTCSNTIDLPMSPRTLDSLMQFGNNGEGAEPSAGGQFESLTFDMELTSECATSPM

## O=C(Cc1c(-c2ccccc2)nc2ccccn12)Nc1ccc2c(c1)S(=O)(=O)C=C2
[1]
  inhibition: Active
[2]
  inhibition: inactive
[3]
  inhibition: inactive
MDA-MB-231 [4]
  Activity: inactive
[5]
  inhibition: Active
[6]
  inhibition: Active
MCF7
  IC50: 7.22 µM
MDA-MB-231 [7]
  viability at 3 µM: 73.9%
MDA-MB-468
  Activity: 16.6%
MDA231-LM2-4175 [8]
  Activity: Active
MDA231-LM2-4175 [9]
  inhibition: Dose-Dependent Effect
[10]
  Cmax: 23.8 ng/mL
MDA231-LM2-4175 [11]
  Activity: Dose-Dependent Effect
[12]
  Activity: Non-Toxic
